From article PMC6852796 (Asian Pacific Journal of Cancer Prevention : APJCP, 2019)
Where “and” joins values, the source holds several entries; their conditions need not be identical. Equal entries are not always repeated.

Columns and labels:
[1] = NOS related cytotoxicity, SRB viability of RAW 264.7; format: cell-based, murine; conditions: mouse, RAW 264.7 macrophages
Outline: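 RAW 264.7 macrophages were maintained in high-glucose DMEM with 10% FBS and penicillin/streptomycin/[…] at 37 °C in humidified 5% CO2. The test compound's effect on their viability was measured by sulforhodamine B colorimetric staining, run alongside the LPS-stimulated nitrite assay.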

[2] = Selective cytotoxicity SRB assay, periodontal fibroblasts; format: cell-based; conditions: human, primary periodontal ligament fibroblasts (PDL), noncancerous
Outline: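 Primary human periodontal fibroblasts served as a noncancerous counter-screen for selective cytotoxicity. […] Assays were run in triplicate and reported as mean ± SD (n=3).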

[3] = biological target: T1, Crude porcine PL type II (pancreatic lipase) (Sus scrofa, UniProt P00591); test: In vitro PL activity spectrophotometric assay; format: biochemical; conditions: PL-IC50 value, p-NPB substrate, 37 °C
T1 sequence (P00591 1-450): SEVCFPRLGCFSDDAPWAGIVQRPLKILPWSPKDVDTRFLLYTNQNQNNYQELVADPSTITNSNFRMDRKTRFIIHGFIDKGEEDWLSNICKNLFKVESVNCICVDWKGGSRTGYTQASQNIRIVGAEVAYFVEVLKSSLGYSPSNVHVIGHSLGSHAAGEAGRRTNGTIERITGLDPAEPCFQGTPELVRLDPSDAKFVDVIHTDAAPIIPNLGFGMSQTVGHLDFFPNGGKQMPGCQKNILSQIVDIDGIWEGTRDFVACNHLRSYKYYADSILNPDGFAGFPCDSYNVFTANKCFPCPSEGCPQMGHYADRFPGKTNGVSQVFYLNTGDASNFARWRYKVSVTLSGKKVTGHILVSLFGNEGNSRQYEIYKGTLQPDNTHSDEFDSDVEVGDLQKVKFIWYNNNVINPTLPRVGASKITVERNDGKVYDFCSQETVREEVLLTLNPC

[4] = Glycation related cytotoxicity: test compound only, no MGO; format: cell-based, murine; conditions: mouse, RAW 264.7 macrophages
[5] = test system: LPS-induced nitric oxide production in RAW 264.7 macrophages; test: Anti-inflammatory; format: cell-based, murine; conditions: Mus musculus, RAW264.7, 24 h, read-out: NOS-IC50 value
Outline: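 Cells (2 x 10^5/well) were exposed to test compound (5-200 μg/mL) plus LPS 10 μg/mL for 24 h. Medium was mixed 1:1 with Griess reagent (1% sulfanilamide in 5% phosphoric acid; 0.1% naphthylethylenediamine-HCl) for 10 min at RT. A550 was read and nitrite taken from a sodium nitrite standard curve.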

[6] = test system: RAW 264.7 murine macrophages; test: Glycation related cytotoxicity: test compound only, no MGO; format: cell-based; conditions: RAW264.7, in absence of MGO, 48 hr, SRB
[7] = test system: Methylglyoxal induced cytotoxicity in RAW264.7 murine macrophages; test: Antiglycation determination via methylglyoxal induced cytotoxicity; format: cell-based; conditions: RAW264.7, MGO 300 µM, 48 hr, SRB

In the case of `CCc1ccc(Nc2c(F)cc3c(=O)c(C(=O)O)cn(C4CC4)c3c2[N+](=O)[O-])cc1` [3a, 1-cyclopropyl-7-(4-ethyl-phenylamino)-6-fluoro-8-nitro-4-oxo-1,4-dihydro-quinoline-3-carboxylic acid], the IC50 at 24 h [1] is reported as over 200 µg/mL, the IC50 at 72 h [2] is reported as 437 µM and 180 µg/mL and the IC50 [3] is reported as 21.6 µM. The IC50 at 48 h [4] was 437 µM and 180 µg/mL and the IC50 [5] was 309 µM and 127 µg/mL.
For `CCCCc1ccc(Nc2c(F)cc3c(=O)c(C(=O)O)cn(C4CC4)c3c2[N+](=O)[O-])cc1` [3b, 7-(4-butyl-phenylamino)-1-cyclopropyl-6-fluoro-8-nitro-4-oxo-1,4-dihydro-quinoline-3-carboxylic acid], the IC50 at 24 h [1] was 144 µg/mL and 327 µM, the IC50 at 72 h [2] was 416 µM and 183 µg/mL and the IC50 [3] was 23.1 µM and 23.2 µM. The IC50 [5] was 10.5 µg/mL and 23.8 µM.
With `CCc1ccc(Nc2c(F)cc3c(=O)c(C(=O)O)cn(C4CC4)c3c2N)cc1` [4a, 8-amino-1-cyclopropyl-7-(4-ethyl-phenylamino)-6-fluoro-4-oxo-1,4-dihydro-quinoline-3-carboxylic acid] the IC50 at 24 h [1] was over 200 µg/mL, the IC50 at 72 h [2] was 37.1 µM and 14.2 µg/mL and the IC50 [3] was 22.3 µM and 23.9 µM. The IC50 at 48 h [4] was 3.05 µM and 1.2 µg/mL and the IC50 [5] was 60 µM and 22.9 µg/mL.
For `CCCCc1ccc(Nc2c(F)cc3c(=O)c(C(=O)O)cn(C4CC4)c3c2N)cc1` [4b, 8-amino-7-(4-butyl-phenylamino)-1-cyclopropyl-6-fluoro-4-oxo-1,4-dihydro-quinoline-3-carboxylic acid], the IC50 at 24 h [1] was over 200 µg/mL, the IC50 at 72 h [2] was 407 µM and 167 µg/mL and the IC50 [3] was 74.7 µM and 69.6 µM. The IC50 at 48 h [4] was 8.51 µM and 3.5 µg/mL and the IC50 [5] was 29.8 µM and 12.2 µg/mL.
For `CCc1ccc(-n2nnc3c4c(cc(F)c32)c(=O)c(C(=O)O)cn4C2CC2)cc1` [5a, 9-cyclopropyl-3-(4-ethyl-phenyl)-4-fluoro-6-oxo-6,9-dihydro-3H-[1,2,3]triazolo[4,5-h]quinoline-7-carboxylic acid], the IC50 at 24 h [1] was over 200 µg/mL, the IC50 at 72 h [2] was 155 µM and 60.8 µg/mL and the IC50 [3] was 95.5 µM and 95.6 µM. The IC50 at 48 h [4] was 84.1 µM and 33 µg/mL and the IC50 [5] was 51.5 µM and 20.2 µg/mL.
In the case of `CCCCc1ccc(-n2nnc3c4c(cc(F)c32)c(=O)c(C(=O)O)cn4C2CC2)cc1` [5b, 3-(4-butyl-phenyl)-9-cyclopropyl-4-fluoro-6-oxo-6,9-dihydro-3H-[1,2,3]triazolo[4,5-h]quinoline-7-carboxylic acid], the IC50 at 24 h [1] is reported as over 200 µg/mL, the IC50 at 72 h [2] is reported as 42.5 µM and 17.9 µg/mL and the IC50 [3] is reported as 88.6 µM and 88.7 µM. For the same compound, the IC50 at 48 h [4] was 161 µM and 67.7 µg/mL and the IC50 [5] was 98.8 µM and 41.5 µg/mL.
In the case of `N=C(N)NN` [Aminogaunidine, Aminoguanidine, reference compound], the “Glycation related Cytotox.-IC50 value” [6] is reported as “(596.62±148.8 µg/mL )”, the IC50 ([6]; read-out: Glycation related Cytotox.-IC50 value) is reported as 5390 ± 1350 µM and the Glycation-IC50 value [7] is reported as “(0.34±0.0 µg/mL)”. The IC50 ([7]; read-out: Glycation-IC50 value) was 3.1 ± 0.35 µM.
In the case of `COc1ccc2c(c1)c(CC(=O)O)c(C)n2C(=O)c1ccc(Cl)cc1` [Indomethacin, reference compound], the IC50 at 24 h [1] is reported as over 200 µg/mL and the IC50 [5] is reported as 212 µM and 75.9 µg/mL.
